Among the data in PMC4982705 (Biochemical pharmacology, 2016) are Kd values, retold here.

Holding throughout (assay): intrinsic fluorescence titration
What all share (assay type): binding

Experiment [1] addresses SULT1B1 (hSULT1B1, wildtype) (Homo sapiens, UniProt O43704, E275K/H109Y). A digest of the protocol:
(§1)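 Ligand: PAP (cofactor product). Protein: N-terminal 6xHis human SULT1B1, expressed in E. coli BL21-DE3-RIL (IPTG, 20°C) and purified on Ni-NTA. 0.20 µM enzyme in 10 mM sodium phosphate pH 7.8, 10% glycerol, 150 mM NaCl. PAP titrated in; each step mixed 15 s, then intrinsic fluorescence (ex 282, em 338) read for 15 s. Kd from one-site hyperbolic fit; triplicate runs.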

Experiment [2] addresses SULT1B1 (hSULT1B1, wildtype) (Homo sapiens, UniProt O43704). The essentials:
as §1

Experiment [3] concerns the target SULT1B1-K266E/E275K heterodimer (Homo sapiens, UniProt O43704, E275K/K266E). The essentials:
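His-tagged K266E and E275K SULT1B1 subunits were purified separately from E. coli, then co-incubated at normalized concentrations for 1 h on ice to form the heterodimer. 0.20 µM enzyme in 10 mM sodium phosphate pH 7.8, 10% glycerol, 150 mM NaCl. PAP added stepwise; intrinsic fluorescence (ex 282/em 338) averaged over 15 s after 15 s mixing. Kd from one-site hyperbolic fit; triplicate.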

Experiment [4] concerns the target SULT1B1 (hSULT1B1, wildtype) (Homo sapiens, UniProt O43704, E275K). The essentials: as §1
In experiment [5] the target is SULT1B1 (hSULT1B1, wildtype) (Homo sapiens, UniProt O43704, K266E).
Sequence of SULT1B1 (hSULT1B1, wildtype) (Homo sapiens, UniProt O43704, K266E) (O43704 whole entry K266E): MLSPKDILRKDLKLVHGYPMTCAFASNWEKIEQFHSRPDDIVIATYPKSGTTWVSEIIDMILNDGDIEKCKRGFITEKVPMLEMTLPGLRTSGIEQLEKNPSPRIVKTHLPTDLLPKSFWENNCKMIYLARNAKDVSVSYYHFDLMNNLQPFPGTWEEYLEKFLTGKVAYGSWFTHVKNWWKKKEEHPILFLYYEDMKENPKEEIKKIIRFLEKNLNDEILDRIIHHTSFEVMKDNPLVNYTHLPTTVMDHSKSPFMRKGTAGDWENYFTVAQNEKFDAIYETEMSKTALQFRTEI

Sequence of SULT1B1 (hSULT1B1, wildtype) (Homo sapiens, UniProt O43704, E275K) (O43704 whole entry E275K): as the sequence (O43704 whole entry K266E) above, with E266K, E275K counted along it
Sequence of SULT1B1 (hSULT1B1, wildtype) (Homo sapiens, UniProt O43704) (O43704 whole entry): as the sequence (O43704 whole entry K266E) above, with E266K counted along it
Sequence of SULT1B1 (hSULT1B1, wildtype) (Homo sapiens, UniProt O43704, E275K/H109Y) (O43704 whole entry H109Y/E275K): as the sequence (O43704 whole entry K266E) above, with H109Y, E266K, E275K counted along it
Sequence of SULT1B1-K266E/E275K heterodimer (O43704 whole entry K266E): as the sequence (O43704 whole entry K266E) above
Sequence of SULT1B1-K266E/E275K heterodimer (O43704 whole entry E275K): as the sequence (O43704 whole entry K266E) above, with E266K, E275K counted along it

As to `Nc1ncnc2c1ncn2[C@@H]1O[C@H](COP(=O)(O)O)[C@@H](OP(=O)(O)O)[C@H]1O` [PAP, 3′,5′-diphosphoadenosine], the Kd (usually the equilibrium constant for the complex coming apart) in experiment [1] was determined as 668 ± 31 nM; in experiment [2], 106 ± 9 nM; in experiment [3], 180 ± 6 nM; in experiment [4], 80 ± 9 nM; in experiment [5], 1470 nM.
